Our source for the Activity, IC50 and inhibition values is ChEMBL document CHEMBL6134796, “Development and Evaluation of Indole-Based Phospholipase D Inhibitors for Lung Cancer Immunotherapy” (J Med Chem, 2025).

The test system of test [1] is A549. Put plainly: Downregulation of CD24 expression in human A549 cells by flow cytometry analysis. Format: functional, cell-based. Put shortly:
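A549 cells treated with compound. Surface "don't eat-me" and "eat-me" markers measured by flow cytometry.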

The next test relates to NCI-H460. As to the kind of experiment: Cytotoxicity against human NCI-H460 cells assessed as inhibition of cell growth incubated for 48 hrs by WST-1 assay. Type of test: functional, cell-based. Particulars: NCI-H460, 48 h. In short, it runs like this:
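WST-1 viability assay. Cells seeded at 5 × 10^3 per well and incubated 24 h at 37 °C, then exposed to drug for 48 h. Absorbance read at 450 nm, in triplicate. IC50 taken as the concentration giving 50% growth inhibition versus control.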
Background: Formazan colour is commonly taken as a measure of viable cells.

For test [2], the target named is T1, Phospholipase D1 (Mus musculus) (UniProt Q9Z280).
T1 sequence (whole entry): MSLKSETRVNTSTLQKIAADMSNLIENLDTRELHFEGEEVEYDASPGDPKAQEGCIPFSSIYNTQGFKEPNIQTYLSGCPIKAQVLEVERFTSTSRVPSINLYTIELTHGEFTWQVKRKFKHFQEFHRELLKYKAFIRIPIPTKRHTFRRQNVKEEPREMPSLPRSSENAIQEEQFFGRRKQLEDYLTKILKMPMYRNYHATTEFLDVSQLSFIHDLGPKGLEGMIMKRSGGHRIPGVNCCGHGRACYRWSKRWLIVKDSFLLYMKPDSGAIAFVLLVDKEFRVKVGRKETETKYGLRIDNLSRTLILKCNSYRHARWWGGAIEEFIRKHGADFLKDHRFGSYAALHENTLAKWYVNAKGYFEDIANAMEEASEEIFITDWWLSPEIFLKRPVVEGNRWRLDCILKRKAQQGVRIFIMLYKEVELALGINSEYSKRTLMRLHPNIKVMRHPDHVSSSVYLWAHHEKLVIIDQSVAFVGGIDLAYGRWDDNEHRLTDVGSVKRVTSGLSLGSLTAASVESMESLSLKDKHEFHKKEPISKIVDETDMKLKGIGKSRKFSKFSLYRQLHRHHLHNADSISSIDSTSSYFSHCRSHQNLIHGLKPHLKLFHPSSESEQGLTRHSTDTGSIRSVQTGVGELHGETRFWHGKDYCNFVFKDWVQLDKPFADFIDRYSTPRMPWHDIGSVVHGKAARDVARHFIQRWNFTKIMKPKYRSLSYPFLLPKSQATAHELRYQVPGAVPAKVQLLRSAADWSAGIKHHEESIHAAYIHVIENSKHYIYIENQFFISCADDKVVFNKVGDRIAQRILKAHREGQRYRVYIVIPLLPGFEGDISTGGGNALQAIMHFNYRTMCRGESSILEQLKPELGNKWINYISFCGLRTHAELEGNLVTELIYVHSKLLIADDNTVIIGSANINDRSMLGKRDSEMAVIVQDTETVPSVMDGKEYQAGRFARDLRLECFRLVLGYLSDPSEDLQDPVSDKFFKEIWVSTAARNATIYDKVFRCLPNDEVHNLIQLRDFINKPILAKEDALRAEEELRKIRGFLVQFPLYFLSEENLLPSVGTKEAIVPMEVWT
Put plainly: In vivo inhibition of PLD1 in male C57BL/6 mouse allografted with mouse Lewis lung carcinoma cell line assessed as decrease in CD163+ anti-inflammatory M2 macrophage population at 10 mg/kg, po by immunofluorescence analysis. Format: functional, organism-based. Put shortly: (§1)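 Same LLC syngeneic C57BL/6 model, 10 mg/kg PO every other day for 3 weeks. Tumor tissues were stained by immunofluorescence for CD80+ and CD163+ cells, CD8+ T cells, and CD4+/IL-17+ and Treg populations. Nuclei were counterstained with 1 μM Hoechst 33342 and imaged by confocal microscopy.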

Test [3] concerns the target Tubulin beta (Homo sapiens) (UniProt P68371+Q9H4B7+Q13509+P04350+Q3ZCM7+P07437+Q13885+Q9BVA1+Q9BUF5+A6NNZ2). Put plainly: Binding affinity to beta-tubulin in human A549 cells assessed as protection against pronase E-mediated proteolysis at 2 to 20 uM incubated for 1 hr by DARTS assay. Format: cell-based. Particulars: dose 2-20 µM. Put shortly: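 A549 lysates made in buffer with protease and phosphatase inhibitors. Lysates were incubated with compound for 1 h at room temperature, then digested with Pronase for 10 min at RT. Digestion was quenched in SDS loading buffer by boiling 5 min. PLD1 and β-tubulin were detected by immunoblot.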

The target in test [4] is T1, Phospholipase D1 (Mus musculus). Put plainly: In vivo inhibition of PLD1 in male C57BL/6 mouse allografted with mouse Lewis lung carcinoma cell line assessed as reduction in CD47 expression at 10 mg/kg, po by immunofluorescence analysis. Format: functional, organism-based.
Test [5] deals with A549. As to the kind of experiment: Enhancement of macrophage induced phagocytosis in CFSE labelled human A549 cells assessed as increase on CD11b+CFSE macrophage […] at 5 to 20 uM incubated for 48 hrs by flow cytometric analysis. Type of test: functional, cell-based. Particulars: dose 5-20 µM. In short, it runs like this:
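A549 cells treated 48 h in RPMI/10% FBS, then labeled with 1 μM CFSE. Co-cultured 1:1 (5 × 10^5 each) with PMA-differentiated THP-1 macrophages in serum-free RPMI for 2 h. After Fc block, stained with PerCP-Cy5.5 anti-CD11b for 20 min at 4 °C. CD11b+CFSE+ fraction measured by flow cytometry.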

In test [6] the test system is Lewis lung carcinoma cell line. Put plainly: Antitumor activity against mouse Lewis lung carcinoma cell line allografted in male C57BL/6 mouse model assessed as reduction in […] expression at 10 mg/kg, po measured every other day for 3 weeks by IHC analysis.
Test [7] deals with A549. Put plainly: Synergistic antiproliferative activity against human A549 cells assessed as reduction in cell proliferation measured up to 48 hrs in presence of gemcitabine by IncuCyte real-time imaging.
In test [8] the target is T1, Phospholipase D1 (Mus musculus). Put plainly: In vivo inhibition of PLD1 in male C57BL/6 mouse allografted with mouse Lewis lung carcinoma cell line assessed as reduction in PD-L1 expression at 10 mg/kg, po by immunofluorescence analysis. Type of test: functional, organism-based.
Test [9] has the same target. Put plainly: In vivo inhibition of PLD1 in male C57BL/6 mouse allografted with mouse Lewis lung carcinoma cell line assessed as increase in IL-17+ th17 cell population at 10 mg/kg, po by immunofluorescence analysis. Type of test: functional, organism-based. Put shortly:
as §1

The target is the same in test [10]. As to the kind of experiment: In vivo inhibition of PLD1 in male C57BL/6 mouse allografted with mouse Lewis lung carcinoma cell line assessed as increase in CD80+ pro-inflammatory M1 macrophage population at 10 mg/kg, po by immunofluorescence analysis. Type of test: functional, organism-based. Put shortly: as §1
For test [11] the target is unchanged. As to the kind of experiment: In vivo inhibition of PLD1 in male C57BL/6 mouse allografted with mouse Lewis lung carcinoma cell line assessed as increase in calreticulin expression at 10 mg/kg, po by immunofluorescence analysis. Type of test: functional, organism-based.
In test [12] the test system is Lewis lung carcinoma cell line. Put plainly: Antitumor activity against mouse Lewis lung carcinoma cell line allografted in male C57BL/6 mouse model assessed as increase in caspase 3 expression at 10 mg/kg, po measured every other day for 3 weeks by IHC analysis. Type of test: functional, organism-based. Put shortly: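 Syngeneic model: 6-week-old male C57BL/6 mice given 3 × 10^5 LLC cells in 50 μL PBS subcutaneously in the flank. At day 7, mice were randomized to vehicle PO daily or 10 mg/kg PO every other day for 3 weeks. Caliper volume was taken every 2 days as ([…])/2, with tumor weight at end. Spleen size and weight were recorded. Ki67 and cleaved caspase-3 were scored by IHC (DAB, hematoxylin).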

pIC50: −log10 of the molar value. Active and inactive are the calls of the source. The calls are words filed in the database; no cut-off is given here.

As a reminder, the pIC50 is −log10 of the IC50, conventionally taken in molar units. Take `O=C(CCc1c[nH]c2ccccc12)Nc1cc(C(F)(F)F)cc(C(F)(F)F)c1`: the outcome (in the test on A549 [1]; in the test on A549 [5]; in test [6]; in the test with A549 [7]; in test [12]) was Active. Further, in the test with NCI-H460, the pIC50 was 4.60. Besides, the inhibition entry in [2], in test [4], in [8], in test [9], in test [10] and in [11] was “Active” in each case. Besides, the result in test [3] was inactive.
